# Experimental data from ChEMBL document CHEMBL1149252, “Synthesis and structure-activity relationships of 4-alkynyloxy phenyl sulfanyl, sulfinyl, and sulfonyl alkyl hydroxamates as tumor necrosis factor-alpha converting enzyme and matrix metalloproteinase inhibitors” (J Med Chem, 2004).
# Calls of active or inactive are those of the source. The rule behind the calls is not given here.
# Assays:
# THP-1 = assay: Inhibition of LPS-stimulated TNFalpha production in human THP1 cells at 3 uM by ELISA; type: functional
# [1] = target: T1, Disintegrin and metalloproteinase domain-containing protein 17 (Homo sapiens, UniProt P78536)
# Collagenase 3 [2] = target: T2, Collagenase 3 (Homo sapiens, UniProt P45452)
# [3] = target: T3, Matrix metalloproteinase-9 (Homo sapiens, UniProt P14780)
# Interstitial collagenase [4] = target: T4, Interstitial collagenase (Homo sapiens, UniProt P03956)
# [5] = target: T3, Matrix metalloproteinase-9; assay: Inhibition of MMP9 at 10 uM
# Procedure, shortened: (§1)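 Cell-free assay on isolated enzyme (MMP-1, MMP-9, MMP-13 or TACE). Percent inhibition was read at a single 10 μM inhibitor concentration, with samples run in triplicate and the mean reported. Full dose-response curves were generated only where inhibition at 10 μM reached 60%.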
# [6] = target: T1, Disintegrin and metalloproteinase domain-containing protein 17; assay: Inhibition of TACE at 10 uM; procedure, shortened: as §1
# Interstitial collagenase [7] = target: T4, Interstitial collagenase; assay: Inhibition of MMP1 at 10 uM; procedure, shortened: as §1
# Collagenase 3 [8] = target: T2, Collagenase 3; assay: Inhibition of MMP13 at 10 uM; procedure, shortened: as §1
# Mus musculus [9] = assay: Inhibition of LPS-stimulated TNFalpha production in mouse model at 10 mg/kg, po; type: functional, organism-based; design: dose 10 mg/kg
# Procedure, shortened: (§2)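 Mice received the compound orally. LPS was injected 30 min after dosing. Blood was drawn 1 h after LPS, and serum TNF-α was measured by ELISA. Results are expressed as % inhibition of LPS-induced TNF-α.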
# Mus musculus [10] = assay: Inhibition of LPS-stimulated TNFalpha production in mouse model at 100 mg/kg, po at 12 hrs; type: functional
# Mus musculus [11] = assay: Inhibition of LPS-stimulated TNFalpha production in mouse model at 100 mg/kg, po at 1 hrs; type: functional; procedure, shortened: as §2
# Mus musculus [12] = assay: Inhibition of LPS-stimulated TNFalpha production in mouse model at 10 mg/kg, po at 12 hrs; type: functional, organism-based; design: dose 10 mg/kg
# Mus musculus [13] = assay: Inhibition of LPS-stimulated TNFalpha production in mouse model at 10 mg/kg, po at 1 hrs; type: functional; procedure, shortened: as §2
# T3 sequence (P14780 whole entry): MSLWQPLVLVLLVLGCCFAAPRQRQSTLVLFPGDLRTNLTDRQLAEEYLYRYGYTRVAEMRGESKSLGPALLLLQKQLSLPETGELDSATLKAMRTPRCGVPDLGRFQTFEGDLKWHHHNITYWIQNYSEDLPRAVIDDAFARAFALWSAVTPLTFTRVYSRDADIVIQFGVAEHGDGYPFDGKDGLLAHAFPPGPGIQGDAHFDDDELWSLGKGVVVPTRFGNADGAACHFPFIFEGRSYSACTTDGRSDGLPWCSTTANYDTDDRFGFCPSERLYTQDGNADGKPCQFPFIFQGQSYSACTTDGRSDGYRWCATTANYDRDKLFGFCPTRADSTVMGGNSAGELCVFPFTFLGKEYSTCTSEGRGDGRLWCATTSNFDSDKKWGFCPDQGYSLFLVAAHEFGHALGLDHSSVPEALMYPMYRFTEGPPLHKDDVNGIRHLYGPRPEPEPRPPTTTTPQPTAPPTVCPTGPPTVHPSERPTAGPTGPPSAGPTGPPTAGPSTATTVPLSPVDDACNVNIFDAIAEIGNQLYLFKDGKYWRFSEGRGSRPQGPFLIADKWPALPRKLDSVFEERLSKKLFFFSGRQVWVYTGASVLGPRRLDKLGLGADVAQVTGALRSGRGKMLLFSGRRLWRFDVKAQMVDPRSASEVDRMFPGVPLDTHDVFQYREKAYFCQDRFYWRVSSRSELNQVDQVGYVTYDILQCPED
# T1 sequence (P78536 whole entry, the tested form may be a part): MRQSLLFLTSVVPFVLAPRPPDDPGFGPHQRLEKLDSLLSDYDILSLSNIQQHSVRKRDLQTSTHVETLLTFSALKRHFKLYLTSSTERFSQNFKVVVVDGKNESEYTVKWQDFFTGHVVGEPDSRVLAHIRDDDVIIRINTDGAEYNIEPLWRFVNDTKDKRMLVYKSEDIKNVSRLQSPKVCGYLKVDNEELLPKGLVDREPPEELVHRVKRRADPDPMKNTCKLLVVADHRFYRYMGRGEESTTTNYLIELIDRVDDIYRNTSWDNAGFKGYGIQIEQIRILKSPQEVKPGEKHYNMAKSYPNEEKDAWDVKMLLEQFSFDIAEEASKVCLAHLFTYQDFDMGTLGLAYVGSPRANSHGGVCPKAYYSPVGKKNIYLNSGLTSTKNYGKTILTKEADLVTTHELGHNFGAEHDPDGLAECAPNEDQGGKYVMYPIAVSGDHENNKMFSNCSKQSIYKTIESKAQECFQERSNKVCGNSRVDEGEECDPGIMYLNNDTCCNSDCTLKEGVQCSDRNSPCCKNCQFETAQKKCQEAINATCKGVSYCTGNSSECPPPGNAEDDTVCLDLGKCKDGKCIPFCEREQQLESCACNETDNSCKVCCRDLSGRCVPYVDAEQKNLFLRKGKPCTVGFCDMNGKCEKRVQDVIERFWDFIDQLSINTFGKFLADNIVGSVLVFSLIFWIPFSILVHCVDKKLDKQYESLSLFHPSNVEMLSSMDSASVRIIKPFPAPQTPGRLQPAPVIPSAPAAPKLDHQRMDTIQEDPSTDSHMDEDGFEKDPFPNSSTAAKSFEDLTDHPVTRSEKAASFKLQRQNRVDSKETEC
# T4 sequence (P03956 whole entry): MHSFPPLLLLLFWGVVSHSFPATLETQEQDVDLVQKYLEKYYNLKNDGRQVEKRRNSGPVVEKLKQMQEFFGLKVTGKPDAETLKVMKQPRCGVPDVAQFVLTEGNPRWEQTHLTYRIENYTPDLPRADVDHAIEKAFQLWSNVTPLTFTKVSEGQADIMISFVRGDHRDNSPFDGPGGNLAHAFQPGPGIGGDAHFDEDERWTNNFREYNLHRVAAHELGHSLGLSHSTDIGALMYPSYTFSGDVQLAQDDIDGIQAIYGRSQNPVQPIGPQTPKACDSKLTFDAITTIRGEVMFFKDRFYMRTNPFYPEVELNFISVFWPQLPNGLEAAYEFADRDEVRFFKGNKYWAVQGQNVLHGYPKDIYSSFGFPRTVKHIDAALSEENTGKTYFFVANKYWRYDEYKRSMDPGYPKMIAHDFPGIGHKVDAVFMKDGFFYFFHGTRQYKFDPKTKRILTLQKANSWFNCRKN
SMILES,IC50 [1],IC50 (Collagenase 3 [2]),IC50 [3],IC50 (Interstitial collagenase [4]),inhibition at 3 µM (THP-1),other results
CC#CCOc1ccc(SC2(C(=O)NO)CCN(C(=O)OC(C)(C)C)CC2)cc1,,,,,0%,inhibition [5]: 25%; inhibition [6]: 38%; inhibition (Interstitial collagenase [7]): 24%
CCCCCC[C@@H](C(=O)NO)[S@+]([O-])c1ccc(OC)cc1 (relative stereo),30 nM,72 nM,186 nM,1150 nM,,
CC#CCOc1ccc(S(=O)(=O)C(C(=O)NO)C2CCN(C(=O)C3CC3)CC2)cc1 (configuration not stated),54 nM,> 10000 nM,> 10000 nM,> 10000 nM,71%,
O=C(NO)C1(S(=O)(=O)c2ccc(OCC#CCN3CCOCC3)cc2)CCN(Cc2ccc(Br)cc2)CC1,,,,,0%,inhibition (Collagenase 3 [8]): 63%; inhibition [5]: 20%; inhibition (Interstitial collagenase [7]): 16%
CC#CCOc1ccc(S(=O)(=O)C2(C(=O)NO)CCN(Cc3ccc(OC)cc3)CC2)cc1,,,,,,Activity (Mus musculus [9]): inactive; inhibition in vivo at 100 mg/kg (Mus musculus [10]): 24%; inhibition in vivo at 100 mg/kg (Mus musculus [11]): 91%
CC#CCOc1ccc(S(=O)(=O)C(C(=O)NO)C2CCNCC2)cc1 (configuration not stated),,> 10000 nM,> 10000 nM,> 10000 nM,,
CC#CCOc1ccc(S(=O)(=O)C2(C(=O)NO)CCN(Cc3ccc(Cl)cc3)CC2)cc1,,,,,66%,inhibition (Collagenase 3 [8]): 56%; inhibition [5]: 52%; Activity (Mus musculus [9]): inactive; inhibition in vivo at 100 mg/kg (Mus musculus [10]): 23%; inhibition (Interstitial collagenase [7]): 52%; inhibition in vivo at 100 mg/kg (Mus musculus [11]): 61%
CC#CCOc1ccc(S(=O)(=O)C(C(=O)NO)c2ccccc2)cc1 (configuration not stated),94 nM,68 nM,124 nM,4570 nM,68%,
COc1ccc(S(=O)(=O)C2(C(=O)NO)CCN(Cc3ccc(Br)cc3)CC2)cc1,,,,,0%,
CC#CCOc1ccc(S(=O)(=O)C2(C(=O)NO)CCN(CC)CC2)cc1,80 nM,,,,35%,inhibition [5]: 31%; inhibition (Interstitial collagenase [7]): 44%
"CC#CCOc1ccc([S+]([O-])C(C(=O)NO)c2ccc(OC)cc2)cc1 (single isomer, unassigned)",17 nM,> 10000 nM,> 10000 nM,> 10000 nM,,
CC#CCOc1ccc(SC(C(=O)NO)c2ccccc2)cc1 (configuration not stated),,> 10000 nM,> 10000 nM,> 10000 nM,14%,
CCC#CCOc1ccc(S(=O)(=O)C2(C(=O)NO)CCN(Cc3ccc(Br)cc3)CC2)cc1,,,,,0%,inhibition (Collagenase 3 [8]): 40%; inhibition [5]: 41%; inhibition (Interstitial collagenase [7]): 51%
CC#CCOc1ccc(S(=O)(=O)C(C(=O)NO)c2ccc(OC)cc2)cc1 (configuration not stated),201 nM,3690 nM,> 10000 nM,> 10000 nM,,
CC#CCOc1ccc(SC(C(=O)NO)C2CCCCC2)cc1 (configuration not stated),,2000 nM,3000 nM,> 10000 nM,5%,
CC#CCOc1ccc([S@+]([O-])[C@H](CCCCCC)C(=O)NO)cc1,12 nM,150 nM,1000 nM,3200 nM,35%,
CC#CCOc1ccc([S@@+]([O-])[C@H](C(=O)NO)C(C)C)cc1,,,399 nM,6480 nM,,
CC#CCOc1ccc(SC(CCCCCC)C(=O)NO)cc1 (configuration not stated),,,,> 10000 nM,5%,
CC#CCOc1ccc(S(=O)(=O)N2CCSC(C)(C)[C@@H]2C(=O)NO)cc1,,,,,,Activity (Mus musculus [12]): inactive; inhibition in vivo at 10 mg/kg (Mus musculus [13]): 80%
CC#CCOc1ccc(SC2(C(=O)OCC)CCN(C(=O)OC(C)(C)C)CC2)cc1,,,,,0%,inhibition (Collagenase 3 [8]): 32%; inhibition [5]: 21%; inhibition [6]: 67%; inhibition (Interstitial collagenase [7]): 26%
CCCCCC#CCOc1ccc(S(=O)(=O)C2(C(=O)NO)CCN(Cc3ccc(Br)cc3)CC2)cc1,,,,,0%,inhibition (Collagenase 3 [8]): 60%; inhibition [5]: 59%; inhibition (Interstitial collagenase [7]): 33%
CCCCCC[C@@H](C(=O)NO)[S@@+]([O-])c1ccc(OC)cc1 (relative stereo),375 nM,18 nM,148 nM,1510 nM,,
CC#CCOc1ccc([S@@+]([O-])[C@@H](CCCCCC)C(=O)NO)cc1,4 nM,900 nM,1500 nM,3000 nM,67%,
CC#CCOc1ccc(S(=O)(=O)C(C(=O)NO)C2CC[S+]([O-])CC2)cc1 (configuration not stated),39 nM,> 10000 nM,> 10000 nM,> 10000 nM,14%,
CCCCCCC(Sc1ccc(OC)cc1)C(=O)NO (configuration not stated),,,,,,inhibition (Collagenase 3 [8]): 55%; inhibition [5]: 67%; inhibition (Interstitial collagenase [7]): 9%
CC#CCOc1ccc(S(=O)(=O)C(C(=O)NO)C2CCSCC2)cc1 (configuration not stated),113 nM,> 10000 nM,> 10000 nM,> 10000 nM,15%,
CC#CCOc1ccc([S@@](=O)[C@H](C(=O)NO)c2ccc(OC)cc2)cc1,48 nM,> 10000 nM,> 10000 nM,> 10000 nM,12%,

# The next lines start with results.
IC50 [1],IC50 (Collagenase 3 [2]),IC50 [3],IC50 (Interstitial collagenase [4]),SMILES,inhibition at 3 µM (THP-1),other results
69 nM,7 nM,18 nM,96 nM,C#CCOc1ccc(S(=O)(=O)C2(C(=O)NO)CCN(Cc3ccccc3)CC2)cc1,0%,
,> 10000 nM,> 10000 nM,> 10000 nM,CC#CCOc1ccc(SC(C(=O)NO)C(C)C)cc1 (configuration not stated),13%,
,,> 10000 nM,> 10000 nM,CC#CCOc1ccc(S(=O)(=O)C(C(=O)NO)C2CCCCC2)cc1 (configuration not stated),,
119 nM,> 10000 nM,> 10000 nM,> 10000 nM,CC#CCOc1ccc(S(=O)(=O)C(C(=O)NO)C2CCN(C(C)=O)CC2)cc1 (configuration not stated),31%,
,> 10000 nM,> 10000 nM,> 10000 nM,CC#CCOc1ccc(SC(C(=O)NO)c2ccc(OC)cc2)cc1 (configuration not stated),3%,
74 nM,> 10000 nM,> 10000 nM,> 10000 nM,CC#CCOc1ccc([S@@](=O)[C@H](C(=O)NO)c2ccccc2)cc1,4%,
,> 10000 nM,> 10000 nM,> 10000 nM,CC#CCOc1ccc(S(=O)(=O)C(C(=O)NO)C2CCOCC2)cc1 (configuration not stated),,
233 nM,> 10000 nM,> 10000 nM,> 10000 nM,CC#CCOc1ccc(S(=O)(=O)C(C(=O)NO)C2CCN(C(=O)c3ccccc3)CC2)cc1 (configuration not stated),28%,
,,,3370 nM,CC#CCOc1ccc(S(=O)(=O)C2(C(=O)NO)CCN(Cc3ccc(Br)cc3)CC2)cc1,,
,> 10000 nM,> 10000 nM,> 10000 nM,"CC#CCOc1ccc([S+]([O-])C(C(=O)NO)c2ccccc2)cc1 (single isomer, unassigned)",74%,
75 nM,500 nM,2500 nM,> 10000 nM,CC#CCOc1ccc(S(=O)(=O)C(CCCCCC)C(=O)NO)cc1 (configuration not stated),6%,
,,,2640 nM,CC#CCOc1ccc(S(=O)(=O)C2(C(=O)NO)CCN(Cc3ccccc3)CC2)cc1,,
72 nM,5 nM,10 nM,3960 nM,CCCCOc1ccc(S(=O)(=O)C2(C(=O)NO)CCN(Cc3ccc(Br)cc3)CC2)cc1,6%,
,3 nM,6 nM,,C#CCOc1ccc(S(=O)(=O)C2(C(=O)NO)CCN(Cc3ccc(Br)cc3)CC2)cc1,7%,
,107 nM,1260 nM,5140 nM,CC#CCOc1ccc(S(=O)(=O)C(C(=O)NO)C(C)C)cc1 (configuration not stated),,
